# Results gathered from unrelated publications.
# Target: Protein kinase C zeta type (PRKCZ, Homo sapiens, UniProt Q05513)
# One construct used (Q05513 1-592): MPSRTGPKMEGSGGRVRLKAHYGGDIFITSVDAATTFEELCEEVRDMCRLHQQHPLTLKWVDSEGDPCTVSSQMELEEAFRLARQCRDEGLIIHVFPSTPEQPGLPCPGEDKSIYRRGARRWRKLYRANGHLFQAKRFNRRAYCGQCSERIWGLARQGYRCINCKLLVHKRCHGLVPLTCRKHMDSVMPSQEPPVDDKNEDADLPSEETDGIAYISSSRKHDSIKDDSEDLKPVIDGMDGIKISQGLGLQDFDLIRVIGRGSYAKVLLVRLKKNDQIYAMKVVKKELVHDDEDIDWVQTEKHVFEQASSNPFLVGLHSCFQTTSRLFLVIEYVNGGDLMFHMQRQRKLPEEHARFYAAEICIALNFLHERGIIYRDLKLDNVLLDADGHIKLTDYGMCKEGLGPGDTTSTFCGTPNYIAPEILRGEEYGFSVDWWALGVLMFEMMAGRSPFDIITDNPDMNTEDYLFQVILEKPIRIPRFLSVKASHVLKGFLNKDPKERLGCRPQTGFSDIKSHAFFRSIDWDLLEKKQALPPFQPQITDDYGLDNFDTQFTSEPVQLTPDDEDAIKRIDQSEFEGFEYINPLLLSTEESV
Compound,observed,action,technique,concentration,measurement,value
Cn1c2c(c3ccc(Cl)c(Cl)c31)C(C#N)C1(CCCC1)NC2=O (centres unmarked),thermal stability,,DSF,10 µM,ΔTm,-0.2 °C
CNC(=O)c1cc(Oc2ccc(NC(=O)Nc3ccc(Cl)c(C(F)(F)F)c3)cc2)ccn1,enzyme activity,inhibitor,,10 µM,inhibition,-5%
CCN(CC)c1ccc(C2=NNC(=O)CC2C)cc1[N+](=O)[O-] (centres unmarked),enzyme activity,inhibitor,,10 µM,remaining activity,102%
CC/C(=N\NC(=O)NCc1cccc(O)c1)c1ccc(O)c(C)c1O,enzyme activity,inhibitor,,0.1 µM,inhibition,11%
Cc1ccc(Nc2nccc(N(C)c3ccc4c(C)n(C)nc4c3)n2)cc1S(N)(=O)=O,enzyme activity,inhibitor,,10 µM,inhibition,-2%
COc1cc2ncnc(Nc3ccc(Oc4ccccc4)cc3C)c2cc1OC,enzyme activity,inhibitor,,1 µM,inhibition,3%
Cn1c2c(Cl)c(Cl)ccc2c2cc(N)[nH]c(=O)c21,thermal stability,,DSF,10 µM,ΔTm,0.1 °C
COc1cc(-c2cc(-c3ccc(N4CCNCC4)cc3)cnc2C)cc(OC)c1OC,enzyme activity,inhibitor,,0.1 µM,inhibition,5%
C[C@@H](N)[C@H]1CC[C@H](C(=O)Nc2ccncc2)CC1,enzyme activity,inhibitor,TR-FRET,10 µM,inhibition,7.4%
Oc1cccc(-c2nc(N3CCOCC3)c3oc4ncccc4c3n2)c1,enzyme activity,inhibitor,,10 µM,remaining activity,98%
COc1cc(Nc2cnc(C#N)c(O[C@H](C)CN(C)C)n2)ncc1-c1cnn(C)c1,enzyme activity,inhibitor,radiometric,10 µM,remaining activity,79%
COc1cc(/C=C/C(=O)CC(=O)/C=C/c2ccc(O)c(OC)c2)ccc1O,enzyme activity,inhibitor,,1 µM,activity vs control,94%
Nc1nc(Nc2ccccc2)sc1C(=O)c1c(F)cccc1F,enzyme activity,inhibitor,,10 µM,remaining activity,83%
FC(F)c1nc2ccccc2n1-c1nc(N2CCOCC2)nc(N2CCOCC2)n1,enzyme activity,inhibitor,,10 µM,remaining activity,87%
COc1cccc2c(NCc3ccccc3)nc(-n3c(N)nc4ccccc43)nc12,target engagement in cells,inhibitor,chemoproteomics,20 mM,inhibition,19.7%
O=C(Nc1cnn(-c2csc(C(=O)NC3COC3)c2)c1)Nc1ccccc1Cl,enzyme activity,inhibitor,,5 µM,remaining activity,105%
Cc1ccc(NC(=O)c2ccc(C)c(C(F)(F)F)c2)cc1C#Cc1nn(C2CCC(O)CC2)c2ncnc(N)c12 (centres unmarked),cell-free assay,,,10 µM,remaining signal,99%
O=C1NC(=O)c2cc(Nc3ccc(F)cc3)c(Nc3ccc(F)cc3)cc21,cell-free assay,,,0.5 µM,remaining signal,100%
CCC1(CC)NC(=O)c2c(c3ccc(Cl)c(Cl)c3n2C)C1C#N (centres unmarked),thermal stability,,DSF,10 µM,ΔTm,-0.4 °C
CCCCNc1ncc2c(-c3ccc(F)cc3)nn(C[C@H]3CC[C@H](N)CC3)c2n1,target engagement in cells,inhibitor,chemoproteomics,20 mM,inhibition,-19.6%
N#CCCc1ccc2c(c1)-c1[nH]c3ccc([N+](=O)[O-])cc3c1CC(=O)N2,cell-free assay,,,0.5 µM,remaining signal,83.4%
CCN1CCC2(CC1)NC(=O)c1c(c3ccc(Cl)c(Cl)c3n1C)C2C#N (racemic),thermal stability,,DSF,10 µM,ΔTm,0.1 °C
CC(C)(O)[C@H]1CC[C@H](Nc2ccc3ncc(-c4cccc(C(F)(F)F)c4)n3n2)CC1,enzyme activity,inhibitor,,1 µM,remaining activity,98%
Cn1c2c(Cl)c(Cl)ccc2c2cc[nH]c(=O)c21,thermal stability,,DSF,10 µM,ΔTm,0.4 °C
CC(C)(C)c1nc2c(s1)c1nc(N)ncc1c1ccc(NS(=O)(=O)c3c(F)cccc3F)c(F)c12,enzyme activity,inhibitor,radiometric,1 µM,remaining activity,107%
Cc1ccc(C(=O)NCc2ccsc2)cc1C#Cc1cn(C(C)C)c2ncnc(N)c12,enzyme activity,inhibitor,,1 µM,activity vs control,111%
